Source: ChEMBL document CHEMBL5303300, “EUbOPEN Chemogenomics Library - Multiplex” (2023)
“And” between values parts separate entries of the source, which are not always exact repeats. Equal values may be shown once.

Test system: Fibroblast
Assay: Multiplex assay against human fibroblast
Assay type: toxicity, cell-based
Details: number of replicates 2
Summary of the method: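 Live cells were stained at seeding with Hoechst33342, BioTracker Green Microtubule Cytoskeleton Dye, MitoTracker Red and Annexin V Alexa Fluor 680, then imaged on a CQ1 microscope at 37°C and 5% CO2 after compound addition. CellPathfinder machine-learning gating split cells into Hoechst high-intensity objects or normal cells. Normal cells were split into healthy, pyknosed or fragmented nuclei, and pyknosed cells into mitotic or apoptotic. Tubulin, mitochondrial-mass and membrane-permeability phenotypes are per cents of healthy-nucleus cells.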

[1] = 12 h, 1 µM, compound concentration 1 uM
[2] = 12 h, 10 µM, compound concentration 10 uM
[3] = 24 h, 1 µM, compound concentration 1 uM
[4] = 24 h, 10 µM, compound concentration 10 uM
[5] = 48 h, 1 µM, compound concentration 1 uM
[6] = 48 h, 10 µM, compound concentration 10 uM

## COc1ccccc1-c1cc(Nc2cccc(CS(N)(=O)=O)c2)ncn1
[1]
  Population Apoptotic (%): 36% and 33%
  Population Fragmented Nuclei (%): 4% and 7%
  Population Healthy Nuclei (%): 78% and 68%
  Population Hoechst High Intensity Objects (%): 0%
  Population Membrane Permeable-Phenotype (%): 8% and 2%
  Population Mitochondria Different-Phenotype (%): 1% and 0%
  Population Mitotic Cells (%): 63% and 66%
  Population Normal (%): 100% and 99%
  Population Pyknosed Nuclei (%): 16% and 24%
  Population Tubulin-Different-Phenotype (%): 13% and 7%
  Total Cell Count: 202 and 230
[2]
  Population Apoptotic (%): 46% and 42%
  Population Fragmented Nuclei (%): 4% and 7%
  Population Healthy Nuclei (%): 77% and 71%
  Population Hoechst High Intensity Objects (%): 0%
  Population Membrane Permeable-Phenotype (%): 7% and 5%
  Population Mitochondria Different-Phenotype (%): 0% and 1%
  Population Mitotic Cells (%): 53% and 57%
  Population Normal (%): 100% and 99%
  Population Pyknosed Nuclei (%): 17% and 21%
  Population Tubulin-Different-Phenotype (%): 17% and 19%
  Total Cell Count: 181 and 214
[3]
  Population Apoptotic (%): 41% and 49%
  Population Fragmented Nuclei (%): 6% and 10%
  Population Healthy Nuclei (%): 75% and 64%
  Population Hoechst High Intensity Objects (%): 0%
  Population Membrane Permeable-Phenotype (%): 5% and 7%
  Population Mitochondria Different-Phenotype (%): 2% and 0%
  Population Mitotic Cells (%): 58% and 50%
  Population Normal (%): 100% and 99%
  Population Pyknosed Nuclei (%): 18% and 25%
  Population Tubulin-Different-Phenotype (%): 15% and 12%
  Total Cell Count: 194 and 245
[4]
  Population Apoptotic (%): 61% and 55%
  Population Fragmented Nuclei (%): 10% and 9%
  Population Healthy Nuclei (%): 76% and 68%
  Population Hoechst High Intensity Objects (%): 0%
  Population Membrane Permeable-Phenotype (%): 1%
  Population Mitochondria Different-Phenotype (%): 3% and 4%
  Population Mitotic Cells (%): 38% and 44%
  Population Normal (%): 100%
  Population Pyknosed Nuclei (%): 12% and 21%
  Population Tubulin-Different-Phenotype (%): 18% and 15%
  Total Cell Count: 202 and 214
[5]
  Population Apoptotic (%): 66% and 56%
  Population Fragmented Nuclei (%): 5% and 14%
  Population Healthy Nuclei (%): 78% and 67%
  Population Hoechst High Intensity Objects (%): 0%
  Population Membrane Permeable-Phenotype (%): 4% and 6%
  Population Mitochondria Different-Phenotype (%): 0%
  Population Mitotic Cells (%): 33% and 43%
  Population Normal (%): 99%
  Population Pyknosed Nuclei (%): 15% and 18%
  Population Tubulin-Different-Phenotype (%): 8% and 5%
  Total Cell Count: 192 and 250
[6]
  Population Apoptotic (%): 78% and 80%
  Population Fragmented Nuclei (%): 9%
  Population Healthy Nuclei (%): 83% and 74%
  Population Hoechst High Intensity Objects (%): 0%
  Population Membrane Permeable-Phenotype (%): 3% and 9%
  Population Mitochondria Different-Phenotype (%): 1%
  Population Mitotic Cells (%): 21% and 20%
  Population Normal (%): 100%
  Population Pyknosed Nuclei (%): 6% and 16%
  Population Tubulin-Different-Phenotype (%): 16% and 26%
  Total Cell Count: 203 and 209

## CC(C)(C)c1cnc(CSc2cnc(NC(=O)C3CCNCC3)s2)o1 [BMS-387032]
[1]
  Population Apoptotic (%): 56% and 46%
  Population Fragmented Nuclei (%): 8% and 6%
  Population Healthy Nuclei (%): 60% and 72%
  Population Hoechst High Intensity Objects (%): 0%
  Population Membrane Permeable-Phenotype (%): 6% and 7%
  Population Mitochondria Different-Phenotype (%): 0% and 2%
  Population Mitotic Cells (%): 43% and 53%
  Population Normal (%): 100%
  Population Pyknosed Nuclei (%): 31% and 21%
  Population Tubulin-Different-Phenotype (%): 15% and 16%
  Total Cell Count: 96 and 204
[2]
  Population Apoptotic (%): 46% and 38%
  Population Fragmented Nuclei (%): 7% and 9%
  Population Healthy Nuclei (%): 58% and 67%
  Population Hoechst High Intensity Objects (%): 0%
  Population Membrane Permeable-Phenotype (%): 3% and 6%
  Population Mitochondria Different-Phenotype (%): 4% and 8%
  Population Mitotic Cells (%): 53% and 61%
  Population Normal (%): 100%
  Population Pyknosed Nuclei (%): 33% and 23%
  Population Tubulin-Different-Phenotype (%): 37% and 43%
  Total Cell Count: 141 and 213
[3]
  Population Apoptotic (%): 64% and 54%
  Population Fragmented Nuclei (%): 12% and 10%
  Population Healthy Nuclei (%): 61% and 63%
  Population Hoechst High Intensity Objects (%): 0%
  Population Membrane Permeable-Phenotype (%): 7% and 9%
  Population Mitochondria Different-Phenotype (%): 0% and 1%
  Population Mitotic Cells (%): 35% and 45%
  Population Normal (%): 100%
  Population Pyknosed Nuclei (%): 26%
  Population Tubulin-Different-Phenotype (%): 21% and 18%
  Total Cell Count: 106 and 208
[4]
  Population Apoptotic (%): 52% and 71%
  Population Fragmented Nuclei (%): 12% and 11%
  Population Healthy Nuclei (%): 49% and 62%
  Population Hoechst High Intensity Objects (%): 0%
  Population Membrane Permeable-Phenotype (%): 6% and 7%
  Population Mitochondria Different-Phenotype (%): 10% and 12%
  Population Mitotic Cells (%): 47% and 28%
  Population Normal (%): 100%
  Population Pyknosed Nuclei (%): 37% and 26%
  Population Tubulin-Different-Phenotype (%): 41% and 40%
  Total Cell Count: 147 and 198
[5]
  Population Apoptotic (%): 74% and 73%
  Population Fragmented Nuclei (%): 12% and 14%
  Population Healthy Nuclei (%): 49% and 52%
  Population Hoechst High Intensity Objects (%): 0%
  Population Membrane Permeable-Phenotype (%): 23% and 15%
  Population Mitochondria Different-Phenotype (%): 2% and 0%
  Population Mitotic Cells (%): 25% and 26%
  Population Normal (%): 100%
  Population Pyknosed Nuclei (%): 38% and 33%
  Population Tubulin-Different-Phenotype (%): 33% and 30%
  Total Cell Count: 183 and 115
[6]
  Population Apoptotic (%): 64% and 73%
  Population Fragmented Nuclei (%): 14% and 11%
  Population Healthy Nuclei (%): 43% and 38%
  Population Hoechst High Intensity Objects (%): 0%
  Population Membrane Permeable-Phenotype (%): 10% and 22%
  Population Mitochondria Different-Phenotype (%): 8% and 16%
  Population Mitotic Cells (%): 35% and 26%
  Population Normal (%): 100%
  Population Pyknosed Nuclei (%): 41% and 49%
  Population Tubulin-Different-Phenotype (%): 44% and 58%
  Total Cell Count: 194 and 137
